For test [1], the target named is T1, Autotaxin (Homo sapiens, UniProt Q13822). The test is described as follows: Inhibition of human recombinant C-terminal FLAG-tagged autotaxin expressed in baculovirus-infected Sf9 cells assessed as FS-3 hydrolysis at 10 uM relative to control. A digest of the protocol:
(§1)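 Single-dose screen: inhibitor 10 μM final, purified recombinant human ATX 8.3 nM, FS-3 1 μM, fatty acid free BSA 30 μM in Tris pH 8 buffer (1 mM MgCl2, 1 mM CaCl2, 3 mM KCl, 140 mM NaCl), 37 °C. Fluorescence (ex 485/em 538) read every 2 min; percent activity vs vehicle after no-ATX subtraction at 1 h; mean ± SD of three wells.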

Test [2] addresses T1, Autotaxin. The test is described as follows: Inhibition of human recombinant C-terminal FLAG-tagged autotaxin expressed in baculovirus-infected Sf9 cells using lysophosphatidylcholine as substrate assessed as choline release by Amplex red reagent assay. A digest of the protocol: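 LPC 16:0 100 μM with purified human ATX 8.3 nM and inhibitor 10 μM final, 30 μM fatty acid free BSA, 50 mM Tris/5 mM CaCl2 pH 7.4, 37 °C. Choline detected by choline oxidase 0.1 U/mL, HRP 1 U/mL, Amplex Red 10 μM; fluorescence ex 560/em 590 every 2 min, percent of vehicle at 1 h after no-ATX subtraction; mean ± SD of three wells.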

The target of test [3] is T1, Autotaxin. Put plainly: Inhibition of autotaxin at 10 uM. The essentials:
as §1

In test [4] the target is T1, Autotaxin. The test is described as follows: Inhibition of human recombinant C-terminal FLAG-tagged autotaxin expressed in baculovirus-infected Sf9 cells assessed as FS-3 hydrolysis. A digest of the protocol:
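Dose response: final inhibitor 30, 10, 3, 1, 0.3, 0.1, 0.03 μM, plus 0.01 and 0.003 μM for some compounds; purified human ATX 8.3 nM, 1 μM FS-3, 30 μM fatty acid free BSA, Tris pH 8 buffer, 37 °C. Fluorescence ex 485/em 538 every 2 min; percent activity vs vehicle at 1 h after no-ATX background subtraction; mean of three wells.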

The structures appear in SMILES notation. pIC50: −log10 of the molar value. Calls of active or inactive are those of the source. The rule behind the calls is not given here.

As usually defined, the inhibition is the drop in the measured response relative to a control, in per cent. On to `O=C(Nc1ccc(C(=O)Nc2cc(S(=O)(=O)O)cc3cccc(S(=O)(=O)O)c23)cc1)Nc1ccc(C(=O)Nc2cc(S(=O)(=O)O)cc3cccc(S(=O)(=O)O)c23)cc1`, for which, on Autotaxin [1], the inhibition is -5%. Besides, at Autotaxin [2], the inhibition result is “Active”.
With `CC1=NN(c2ccc(/C=C/c3ccc(NC(=O)Nc4ccc(/C=C/c5ccc(N6N=C(C)C(/N=N/c7ccccc7C(=O)O)C6=O)cc5S(=O)(=O)O)c(S(=O)(=O)O)c4)cc3S(=O)(=O)O)c(S(=O)(=O)O)c2)C(=O)C1/N=N/c1ccccc1C(=O)O` (centres undefined), at Autotaxin [1], the inhibition stood at 13%. For the same compound, at Autotaxin [2], the inhibition entry is “Active”.
For the compound `O=[As](O)(O)c1ccc(Cc2ccc([As](=O)(O)O)cc2)cc1`, the inhibition on Autotaxin [3] was found to be 98%.
Take `Nc1ccc(C(=O)Nc2ccc(C(=O)Nc3ccc4c(O)cc(S(=O)(=O)O)cc4c3)cc2)cc1`: on Autotaxin [1], the inhibition turned out to be 40%. Also, the inhibition result on Autotaxin [2] was “Active”.
The term pIC50 denotes the IC50 on a negative log10 scale, so that one unit is a factor of ten. Take `COc1cc(NC(=O)c2ccc(NC(=O)c3ccc(N)cc3)cc2)c(OC)cc1/N=N/c1cc(C)c(/N=N/c2cc(S(=O)(=O)O)c3cccc(S(=O)(=O)O)c3c2)cc1C`: at Autotaxin [4], the pIC50 was 5.12. In addition, the inhibition at Autotaxin [1] was found to be 53%.
For `O=S(=O)(O)c1ccc(-c2c3nc(c(-c4ccc(S(=O)(=O)O)cc4)c4ccc([nH]4)c(-c4ccc(S(=O)(=O)O)cc4)c4ccc([nH]4)c(-c4ccc(S(=O)(=O)O)cc4)c4nc2C=C4)C=C3)cc1` [TETRAPHENYLPORPHINE TETRASULFONIC ACID], the pIC50 on Autotaxin [4] (sf9) is 5.11. Also, the inhibition at Autotaxin [1] stood at 61%.
In the case of `O=C(Nc1cc(S(=O)(=O)O)cc2cc(S(=O)(=O)O)c(/N=N/c3cc(Nc4nc(O)nc(Nc5ccc(S(=O)(=O)O)cc5)n4)ccc3S(=O)(=O)O)c(O)c12)c1ccccc1`, at Autotaxin [4], the pIC50 is 5.14. Besides, the inhibition on Autotaxin [1] was determined as 76%.
For `COc1ccccc1/N=N/c1c(S(=O)(=O)O)cc2cc(NC(=O)Nc3ccc4c(O)c(/N=N/c5ccc(S(=O)(=O)O)cc5C)c(S(=O)(=O)O)cc4c3)ccc2c1O` the same measures were 4.74 and 59%.
For `O=S(=O)(O)c1cc(O)c2ccc(Nc3ccc4c(O)cc(S(=O)(=O)O)cc4c3)cc2c1`, the inhibition at Autotaxin [1] amounted to 11%. Also, the inhibition result at Autotaxin [2] was “Active”.
Take `COc1cc(/N=N/c2c(S(=O)(=O)O)cc3cc(NC(=O)Nc4ccc5c(O)c(/N=N/c6ccc7cc(S(=O)(=O)O)ccc7c6)c(S(=O)(=O)O)cc5c4)ccc3c2O)c(C)cc1N`: the pIC50 on Autotaxin [4] is 4.86. At Autotaxin [1], the inhibition amounted to 70%.
For `Cc1ccc(/N=N/c2c(S(=O)(=O)O)cc3cc(NC(=O)Nc4ccc5c(O)c(/N=N/c6ccc7cc(S(=O)(=O)O)ccc7c6)c(S(=O)(=O)O)cc5c4)ccc3c2O)c(C)c1` the same measures were 4.73 and 67%.
On to `Cc1cccc(/N=N/c2c(S(=O)(=O)O)cc3cc(NC(=O)Nc4ccc5c(O)c(/N=N/c6ccc7cc(S(=O)(=O)O)ccc7c6)c(S(=O)(=O)O)cc5c4)ccc3c2O)c1`, for which, on Autotaxin [4], the pIC50 was 4.92. In addition, on Autotaxin [1], the inhibition worked out at 80%.
Turning to `CCn1cc(C(=O)O)c(=O)c2cnc(N3CCN(C(=S)Nc4cc(Cl)cc(Cl)c4)CC3)nc21`, the inhibition against Autotaxin [3] is 100%.
The same measure, in the same setting: for `COc1c(C=O)c(O)cc2c1C(=O)c1ccccc1C2=O` the value was 70%.
As for `CC(=O)Nc1ccc(/C=C/c2ccc(NC(=O)Nc3ccc(/C=C/c4ccc(NC(C)=O)cc4S(=O)(=O)O)c(S(=O)(=O)O)c3)cc2S(=O)(=O)O)c(S(=O)(=O)O)c1`, the pIC50 at Autotaxin [4] was 4.64. Further, the inhibition at Autotaxin [1] came out at 49%.
For `Cc1c(N)cc(S(=O)(=O)O)c(/N=N/c2ccc(-c3ccc(/N=N/c4c(S(=O)(=O)O)cc5cc(S(=O)(=O)O)c(/N=N/c6cccc([N+](=O)[O-])c6)c(N)c5c4O)cc3)cc2)c1N` the same measures were 5.23 and 68%.
For `COc1cc(/N=N/c2cc(S(=O)(=O)O)cc3cc(S(=O)(=O)O)cc(O)c23)c(C)cc1/N=N/c1c(S(=O)(=O)O)cc2cc(Nc3ccccc3)ccc2c1O` the same measures were 4.42 and 53%.
With `Nc1ccc2cc(S(=O)(=O)O)c(/N=N/c3ccc(-c4ccc(/N=N/c5c(S(=O)(=O)O)cc6cc(S(=O)(=O)O)c(/N=N/c7cccc([N+](=O)[O-])c7)c(N)c6c5O)cc4)cc3)c(O)c2c1`, the pIC50 on Autotaxin [4] is 4.55. Moreover, the inhibition on Autotaxin [1] was 65%.
For `Cc1ccc(C)c(/N=N/c2c(S(=O)(=O)O)cc3cc(NC(=O)Nc4ccc5c(O)c(/N=N/c6ccc7cc(S(=O)(=O)O)ccc7c6)c(S(=O)(=O)O)cc5c4)ccc3c2O)c1` the same measures were 4.81 and 65%.
For `O=C(Nc1ccc(/C=C/c2ccc(NC(=O)c3cc(S(=O)(=O)O)c4cccnc4c3O)cc2S(=O)(=O)O)c(S(=O)(=O)O)c1)c1cc(S(=O)(=O)O)c2cccnc2c1O` the same measures were 5.13 and 53%.
For `O=C(Nc1ccc2cc(S(=O)(=O)O)ccc2c1)c1ccc(/N=N/c2c(S(=O)(=O)O)cc3cc(S(=O)(=O)O)cc(NC(=O)c4ccccc4)c3c2O)cc1` the same measures were 5.05 and 72%.
